The subject of one experiment is HL-60. Kind of experiment: Antiproliferative activity against human HL60 cells after 48 hrs by sulforhodamine B assay. The conditions noted are these: HL-60, 48 h. The format is functional, cell-based. In outline: (§1)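 Sulforhodamine B assay following NCI guidelines. Log-phase cells seeded at 10^4 cells/well and allowed to attach for 24 h at 37 °C, 5% CO2. Exposed 48 h to 1:10 serial dilutions, four replicate wells per condition. Fixed with 50% cold TCA for 1 h at 4 °C, stained, dye dissolved in tris buffer, OD read at 540 nm. Blank-subtracted growth expressed relative to untreated (100%) and reported as IC50.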

For another experiment, the system named is Aspergillus fumigatus. The experiment in a line: Antifungal activity against Aspergillus fumigatus LSI-II. The format is functional.
The subject of experiment [1] is Staphylococcus aureus. Kind of experiment: Antibacterial activity against methicillin-resistant Staphylococcus aureus 15187 treated for 24 hrs followed by compound treated at 2 to 16 times MIC measured after 24 hrs by micro dilution method. The conditions noted are these: Staphylococcus aureus, 15187, 24 h. The format is functional. The method, boiled down: (§2)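 MBC taken from the same 24 h microdilution plates (Mueller Hinton broth, final inoculum 5 × 10^6 CFU mL-1, 37 °C). […] Spots were incubated 24 h and colonies counted. MBC is the lowest concentration giving a 3 log drop from the starting inoculum.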

The next experiment concerns PC-3. The experiment in a line: Antiproliferative activity against human PC3 cells after 48 hrs by sulforhodamine B assay. The format is functional, cell-based. Particulars: PC-3, 48 h. The method, boiled down:
as §1

The test system of experiment [2] is Enterococcus. Kind of experiment: Antibacterial activity against vancomycin-resistant Enterococcus treated for 24 hrs followed by compound treated at 2 to 16 times MIC measured after 24 hrs by micro dilution method. The format is functional. The method, boiled down: as §2
For experiment [3], the system named is Staphylococcus aureus. Kind of experiment: Antibacterial activity against Staphylococcus aureus ATCC 29213 treated for 24 hrs followed by compound treated at 2 to 16 times MIC measured after 24 hrs by micro dilution method. The format is functional. The conditions noted are these: ATCC 29213, 24 h.
The subject of a further experiment is MOLT-4. Kind of experiment: Antiproliferative activity against human MOLT4 cells after 48 hrs by sulforhodamine B assay. The format is functional, cell-based. Particulars: MOLT-4, 48 h. The method, boiled down:
as §1

The subject of experiment [4] is Staphylococcus aureus. The experiment in a line: Antibacterial activity against methicillin-resistant Staphylococcus aureus 15187 after 24 hrs by micro dilution method. The format is functional. Particulars: Staphylococcus aureus, 15187, 24 h. The method, boiled down: (§3)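 Broth microdilution in Mueller Hinton broth, two-fold serial dilutions, final 0.25 to 256 µg mL-1. Inoculum from 24 h culture in saline, set to 0.5 McFarland, diluted to a final 5 × 10^6 CFU mL-1. Plates held at 37 °C for 24 h and read by eye. MIC is the lowest concentration with no turbidity.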

Another experiment concerns Candida albicans. Kind of experiment: Antifungal activity against Candida albicans ATCC 90028. The format is functional.
Experiment [5] deals with Enterococcus. Kind of experiment: Antibacterial activity against vancomycin-resistant Enterococcus after 24 hrs by micro dilution method. The format is functional. The method, boiled down: as §3
The subject of experiment [6] is Staphylococcus aureus. Kind of experiment: Antibacterial activity against Staphylococcus aureus ATCC 29213 after 24 hrs by micro dilution method. The format is functional. The conditions noted are these: ATCC 29213, 24 h. The method, boiled down:
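Broth microdilution in Mueller Hinton broth. Inoculum from a 24 h culture in saline, set to 0.5 McFarland and diluted to a final 5 × 10^6 CFU mL-1. Two-fold serial dilutions, final 0.25–256 µg mL-1. Incubated 37 °C for 24 h and read visually. MIC is the lowest concentration with no turbidity.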

Among the data in ChEMBL document CHEMBL1955787, “Design and synthesis of novel magnolol derivatives as potential antimicrobial and antiproliferative compounds” (Eur J Med Chem, 2012) are IC50, MIC and MBC values, retold here.

Converted amounts (≈) assume the structure as drawn. The source made the active and inactive calls. The calls are words filed in the database; no cut-off is given here. Where only a bound is given, the exact number is not on record here.

On to `C=CCc1cc(OC)c(O)c(-c2cc(CC=C)cc(OC)c2O)c1`, for which the IC50 with HL-60, in the experiment on PC-3 and in the experiment on MOLT-4 was above 100 µM in each case. The MIC is 32 µg/mL (≈ 98 µM) against Aspergillus fumigatus; above 256 µg/mL against Staphylococcus aureus [4]; 64 µg/mL (≈ 196 µM) in the experiment with Candida albicans; above 256 µg/mL against Enterococcus [5]; above 256 µg/mL against Staphylococcus aureus [6]. The MBC with Staphylococcus aureus [1], against Enterococcus [2] and with Staphylococcus aureus [3] was above 256 µg/mL each time.
`O=c1[nH]cc(F)c(=O)[nH]1` [FLUOROURACIL]: the values for the IC50 with HL-60, in the experiment on PC-3 and in the experiment on MOLT-4 were 266 µM, 2.1 µM and 3.2 µM, respectively.
Consider `C=CCc1cc(O)c(O)c(-c2cc(CC=C)cc(OC)c2O)c1`, for which the IC50 with HL-60, with PC-3 and in the experiment on MOLT-4 was above 100 µM in each case. Further, the MIC result in the experiment on Aspergillus fumigatus and with Candida albicans was “inactive” throughout. For the same compound, the figures for the MBC against Staphylococcus aureus [1], against Enterococcus [2] and in the experiment with Staphylococcus aureus [3] were 64 µg/mL (≈ 205 µM), 128 µg/mL (≈ 410 µM) and 16 µg/mL (≈ 51.2 µM), respectively. For the same compound, the results for the MIC in the experiment with Staphylococcus aureus [4], against Enterococcus [5] and against Staphylococcus aureus [6] were 16 µg/mL (≈ 51.2 µM), 32 µg/mL (≈ 102 µM) and 16 µg/mL (≈ 51.2 µM), respectively.
In the case of `O=C(O)c1cn(C2CC2)c2cc(N3CCNCC3)c(F)cc2c1=O` [CIPROFLOXACIN], the MBC turned out to be 8 µg/mL (≈ 24.1 µM) in the experiment on Staphylococcus aureus [1], 64 µg/mL (≈ 193 µM) against Enterococcus [2] and 0.5 µg/mL (≈ 1.51 µM) in the experiment with Staphylococcus aureus [3]. Moreover, the minimum inhibitory concentration (MIC) turned out to be 8 µg/mL (≈ 24.1 µM) against Staphylococcus aureus [4], 32 µg/mL (≈ 96.6 µM) in the experiment on Enterococcus [5] and 0.25 µg/mL (≈ 0.754 µM) against Staphylococcus aureus [6].
Regarding `CCCCc1ccc(O)c(-c2cc(CCCC)cc(I)c2O)c1`, the values for the IC50 in the experiment with HL-60, with PC-3 and with MOLT-4 were 50 µM, 60 µM and 66 µM, respectively. In addition, the MIC result in the experiment on Aspergillus fumigatus and in the experiment on Candida albicans was “inactive” in each case. The MBC in the experiment with Staphylococcus aureus [1], in the experiment with Enterococcus [2] and in the experiment with Staphylococcus aureus [3] was above 256 µg/mL throughout. In addition, the MIC against Staphylococcus aureus [4], with Enterococcus [5] and with Staphylococcus aureus [6] was above 256 µg/mL each time.
For the compound `CCCc1cc(I)c(O)c(-c2cc(CCC)cc(I)c2O)c1`, the IC50 in the experiment with HL-60 was determined as 7 µM; in the experiment with PC-3, 7 µM; with MOLT-4 it was 18 µM. In addition, the MIC entry with Aspergillus fumigatus and in the experiment on Candida albicans was “inactive” in each case. Besides, the MBC against Staphylococcus aureus [1], against Enterococcus [2] and against Staphylococcus aureus [3] was 64 µg/mL (≈ 123 µM) in each case. Moreover, the MIC against Staphylococcus aureus [4], against Enterococcus [5] and against Staphylococcus aureus [6] was 64 µg/mL (≈ 123 µM) in each case.
Consider `C=CCc1cc(O)c(O)c(-c2cc(CC=C)cc(O)c2O)c1`, for which the IC50 with HL-60, in the experiment on PC-3 and in the experiment with MOLT-4 was above 100 µM in each case. Moreover, the MIC in the experiment on Aspergillus fumigatus was determined as 64 µg/mL (≈ 215 µM); against Staphylococcus aureus [4] it was 16 µg/mL (≈ 53.6 µM); against Candida albicans, 128 µg/mL (≈ 429 µM); against Enterococcus [5] it was 16 µg/mL (≈ 53.6 µM); in the experiment with Staphylococcus aureus [6], 8 µg/mL (≈ 26.8 µM). The MBC against Staphylococcus aureus [1] came to 16 µg/mL (≈ 53.6 µM); in the experiment on Enterococcus [2], 32 µg/mL (≈ 107 µM); against Staphylococcus aureus [3], 8 µg/mL (≈ 26.8 µM).
For `CC[C@H]1OC(=O)[C@H](C)[C@@H](O[C@H]2C[C@@](C)(OC)[C@@H](O)[C@H](C)O2)[C@H](C)[C@@H](O[C@@H]2O[C@H](C)C[C@H](N(C)C)[C@H]2O)[C@](C)(O)C[C@@H](C)C(=O)[C@H](C)[C@@H](O)[C@]1(C)O` [ERYTHROMYCIN], the MBC against Staphylococcus aureus [1] is 64 µg/mL (≈ 87.2 µM); in the experiment on Enterococcus [2], 64 µg/mL (≈ 87.2 µM); in the experiment on Staphylococcus aureus [3], 1 µg/mL (≈ 1.36 µM). In addition, the MIC against Staphylococcus aureus [4] came out at 64 µg/mL (≈ 87.2 µM); with Enterococcus [5] it was 64 µg/mL (≈ 87.2 µM); against Staphylococcus aureus [6] it was 0.5 µg/mL (≈ 0.681 µM).
`CCCc1ccc(O)c(-c2cc(CCC)cc(Br)c2O)c1`: the IC50 in the experiment on HL-60, with PC-3 and in the experiment on MOLT-4 was above 100 µM throughout. Also, the MIC result in the experiment with Aspergillus fumigatus and in the experiment with Candida albicans was “inactive” in each case. In addition, the MBC against Staphylococcus aureus [1] was determined as 16 µg/mL (≈ 45.8 µM); with Enterococcus [2] it was 32 µg/mL (≈ 91.6 µM); in the experiment on Staphylococcus aureus [3] it was 8 µg/mL (≈ 22.9 µM). Further, the MIC against Staphylococcus aureus [4] stood at 16 µg/mL (≈ 45.8 µM); in the experiment with Enterococcus [5], 16 µg/mL (≈ 45.8 µM); in the experiment with Staphylococcus aureus [6], 8 µg/mL (≈ 22.9 µM).
